Results on 27 compounds are retold here after ChEMBL document CHEMBL4385647, “Design, synthesis and biological evaluation of 3-hydroxyquinazoline-2,4(1H,3H)-diones as dual inhibitors of HIV-1 reverse transcriptase-associated RNase H and integrase” (Bioorg Med Chem, 2019).

Data set [1] can be described thus: Cytotoxicity in mock-infected human MT4 cells assessed as reduction in cell viability incubated for 5 days by MTT assay. The format is cell-based. The procedure, abridged:
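Mock-infected MT-4 cells at 6×10^5 cells/mL were exposed to serial five-fold compound dilutions in triplicate wells in parallel with the infected series. After 5 days, viability was read by MTT at 540 and 690 nm from the median OD of two or three wells.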

The subject of data set [2] is Human immunodeficiency virus 1. The data set can be described thus: Antiviral activity against HIV1 3B infected in human MT4 cells incubated for 5 days by MTT assay. Type of data set: functional, organism-based. As to conditions: Human immunodeficiency virus 1, 3B, MT4, 120 h. The procedure, abridged: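 MT-4 cells resuspended at 6×10^5 cells/mL and infected with 100-300 CCID50 of HIV-1 IIIB or HIV-2 ROD. Serial five-fold compound dilutions were tested in triplicate wells. After 5 days, viability was measured by MTT reduction with absorbance read at 540 and 690 nm, using the median OD of two or three wells.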
For orientation: Tetrazolium assays rely on reduction of a dye to a coloured formazan, in cell work by metabolically active cells.

The nature of data set [3]: Inhibition of HIV reverse transcriptase RNase H activity. More on the design: species or system Human immunodeficiency virus. The procedure, abridged:
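Wild-type HIV-1 BH10 RT (20-40 nM), expressed in E. coli, was incubated at 37°C in 50 mM Tris-HCl pH 8.0, 50 mM NaCl, 5 mM MgCl2 and 5% DMSO. Cleaved substrate was quantified over 0.2-100 μM compound against a DMSO-only control. IC50 was taken from dose-response curves.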

Data set [4] in a line: Apparent permeability in human Caco2 cells by LC analysis. As to conditions: Caco-2. The format is ADME, cell-based. The procedure, abridged: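 Transport was measured across Caco-2 cell monolayers, with nadolol and metoprolol as controls. Papp (cm/s) was calculated as (dCr/dt)×Vr/(A×C0), where dCr/dt is the cumulative receiver-chamber concentration over time.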
A general note: Passage across Caco-2 layers is used to estimate intestinal permeability.

The target in data set [5] is Human immunodeficiency virus type 1 reverse transcriptase (Human immunodeficiency virus 1, UniProt Q72547). The data set can be described thus: Inhibition of HIV1 reverse transcriptase RNase H activity expressed in Escherichia coli using 32P-labeled template 31Trna RNA and DNA oligonucleotide 21P.
Data set [6] has as its target T1, Human immunodeficiency virus type 1 integrase (Human immunodeficiency virus 1, UniProt Q7ZJM1). The data set can be described thus: Inhibition of strand transfer activity of HIV1 integrase expressed in Escherichia coli using DNA complexes containing 32P-labeled INT1ST and non-labeled INT2.
Data set [7] addresses Human immunodeficiency virus type 1 integrase (Human immunodeficiency virus 1) (UniProt Q7ZJM1). The data set can be described thus: Inhibition of strand transfer activity of HIV1 integrase expressed in Escherichia coli at 0.1 to 10 uM using DNA complexes containing 32P-labeled INT1ST and non-labeled INT2. The procedure, abridged:
(§1)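 Wild-type HIV-1 IN, expressed in E. coli, was assayed for strand transfer with DNA complexes of 32P-labeled INT1ST and unlabeled INT2 at 1% DMSO. Percent inhibition was measured at […].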

Data set [8] shares this target. The data set can be described thus: Inhibition of strand transfer activity of HIV1 integrase expressed in Escherichia coli at 10 uM using DNA complexes containing 32P-labeled INT1ST and non-labeled INT2. In short, it runs like this: as §1
Data set [9] deals with T1, Human immunodeficiency virus type 1 integrase. The data set can be described thus: Inhibition of HIV integrase strand transfer activity.

Each structure is given as a SMILES string. Active and inactive are the calls of the source. The calls are words filed in the database; no cut-off is given here.

Human immunodeficiency virus type 1 integrase (Human immunodeficiency virus 1), sequence (Q7ZJM1 as listed by the source): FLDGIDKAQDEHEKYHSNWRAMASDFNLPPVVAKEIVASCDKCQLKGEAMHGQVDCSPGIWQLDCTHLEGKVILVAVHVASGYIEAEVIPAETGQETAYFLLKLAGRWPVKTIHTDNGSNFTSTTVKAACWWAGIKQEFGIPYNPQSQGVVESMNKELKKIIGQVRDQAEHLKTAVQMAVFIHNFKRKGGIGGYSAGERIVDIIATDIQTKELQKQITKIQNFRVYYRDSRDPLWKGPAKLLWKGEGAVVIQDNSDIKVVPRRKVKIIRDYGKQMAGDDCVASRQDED
T1 sequence (Q7ZJM1 whole entry): as the sequence (Q7ZJM1 as listed by the source) above

For `Cc1nnc(C(=O)NC(C)(C)c2nc(C(=O)NCc3ccc(F)cc3)c(O)c(=O)n2C)o1`, the CC50 at 120 h in [1] is 6.51 µM. For the same compound, the concentration giving a half-maximal response (EC50) in data set [2] was found to be 0.015 µM.

In data set [3], `CCOC(=O)C(=O)CC(=O)/C=C/c1cccn1Cc1ccccc1Cl` had an IC50 of 7.3 µM.

With `CC(C)(C)NCC(O)COc1cccc2c1CC(O)C(O)C2` (stereo unspecified) [NADOLOL], the apparent permeability (Papp) in data set [4] stood at 0.09 ×10⁻⁶ cm/s.

Regarding `O=c1[nH]c2cc(NS(=O)(=O)c3ccc(F)cc3)ccc2c(=O)n1O`, the cytotoxic concentration (CC50) at 120 h in data set [1] was over 356 µM. In addition, the concentration giving a half-maximal response (EC50) in data set [2] is over 356 µM. In addition, the IC50 in data set [5] came to 5.68 µM.

For `O=c1[nH]c2ccc(NS(=O)(=O)c3cccc(C(F)(F)F)c3)cc2c(=O)n1O`, the CC50 at 120 h in [1] amounted to 176 µM. Moreover, in data set [2], the EC50 is over 176 µM. For the same compound, it took 2 µM to reach half-maximal inhibition in data set [5] (IC50).

Consider `O=C(Nc1ccc2c(=O)n(O)c(=O)[nH]c2c1)c1ccc(C(F)(F)F)cc1`, for which the CC50 at 120 h in data set [1] was 316 µM. This compound also returned a concentration for a half-maximal effect (EC50) in [2] of over 316 µM. In [5], the 50% inhibitory concentration (IC50) was 6.09 µM.

`O=c1[nH]c2cc(NS(=O)(=O)c3cccc(C(F)(F)F)c3)ccc2c(=O)n1O`: the CC50 at 120 h in data set [1] stood at 80.2 µM. In data set [2], the EC50 was over 80.2 µM. The concentration for half-maximal inhibition (IC50) in [5] was 5.33 µM.

Regarding `O=c1[nH]c2ccc(NS(=O)(=O)c3ccc4ccccc4c3)cc2c(=O)n1O`, the CC50 at 120 h in data set [1] is 208 µM. Also, the Papp in data set [4] is under 0.19 ×10⁻⁶ cm/s. This compound came in with an EC50 in [2] of over 208 µM. Further, the concentration for half-maximal inhibition (IC50) stood at 0.41 µM in data set [5] and 0.85 µM in [6].

Consider `COc1ccc(Cc2nc(O)c(O)c(C(=O)O)n2)cc1Br`, for which the half-inhibitory concentration (IC50) in [3] amounted to 1.4 µM.

With `Cc1ccc(C(=O)Nc2ccc3c(=O)n(O)c(=O)[nH]c3c2)cc1`, the half-maximal cytotoxic concentration (CC50) at 120 h in data set [1] turned out to be 10.9 µM. Moreover, the concentration for a half-maximal effect (EC50) in data set [2] was over 10.9 µM. In data set [5], this compound registered an IC50 of 2.74 µM.

Turning to `O=c1[nH]c2cc(NS(=O)(=O)c3ccc(-c4ccccc4)cc3)ccc2c(=O)n1O`, the CC50 at 120 h in data set [1] is over 305 µM. The same compound showed an EC50 in [2] of over 305 µM. Also, the IC50 in [5] turned out to be 11.7 µM.

`O=C(Nc1ccc2c(=O)n(O)c(=O)[nH]c2c1)c1cccc(F)c1`: the cytotoxic concentration (CC50) at 120 h in data set [1] was found to be 39.8 µM. For the same compound, the 50% effective concentration (EC50) in data set [2] is over 39.8 µM. The same compound gave a half-maximal inhibitory concentration (IC50) in data set [5] of 3.73 µM.

Turning to `NCc1ccc(-c2ccc(Cc3cc(=O)n(O)c4ncccc34)cc2)cc1`, in [3], the half-inhibitory concentration (IC50) came out at 0.045 µM.

Consider `Cc1cccc(S(=O)(=O)Nc2ccc3c(=O)n(O)c(=O)[nH]c3c2)c1`, for which the CC50 at 120 h in data set [1] was 310 µM. In data set [2], this compound had an EC50 of over 310 µM. In data set [5], 4.1 µM corresponded to half-maximal inhibition (IC50).

In the case of `O=c1[nH]c2cc(NS(=O)(=O)c3ccc4ccccc4c3)ccc2c(=O)n1O`, the CC50 at 120 h in data set [1] turned out to be 220 µM. Moreover, the inhibition entry in data set [7] is “Active”. Also, the EC50 in data set [2] is over 220 µM. This compound displayed an IC50 in data set [5] of 20.1 µM. In data set [8], this compound came in with an inhibition of 50 to 60%.

As to `O=C(Nc1ccc2[nH]c(=O)n(O)c(=O)c2c1)c1ccccc1F`, the 50% cytotoxic concentration (CC50) at 120 h in data set [1] is 168 µM. Besides, the concentration giving a half-maximal response (EC50) in data set [2] was over 168 µM. In data set [5], this compound gave an IC50 of 4.29 µM.

Regarding `O=C(Nc1ccc2c(=O)n(O)c(=O)[nH]c2c1)c1ccccc1`, the half-maximal cytotoxic concentration (CC50) at 120 h in [1] came to 36.6 µM. Moreover, the EC50 in [2] is over 36.6 µM. Moreover, the IC50 in data set [5] was 2.52 µM.

For the compound `NS(=O)(=O)c1ccc(-c2ccc(Cn3cc(O)c(=O)c(C(=O)O)c3)cc2)cc1`, the IC50 in [3] came out at 0.65 µM.

On to `Cc1cc(C)c(S(=O)(=O)Nc2ccc3c(=O)n(O)c(=O)[nH]c3c2)c(C)c1`, for which the CC50 at 120 h in data set [1] was determined as 154 µM. The EC50 in data set [2] is over 154 µM. This compound yielded a concentration for half-maximal inhibition (IC50) in data set [5] of 3.24 µM.

`O=C1Cc2cc(Cc3ccc(-c4ccccc4)cc3)ccc2C(=O)N1O`: the half-maximal inhibitory concentration (IC50) in data set [3] was 0.8 µM.

For the compound `O=c1[nH]c2ccc(NS(=O)(=O)c3ccc(F)cc3)cc2c(=O)n1O`, the CC50 at 120 h in data set [1] was determined as 199 µM. The EC50 in data set [2] is over 199 µM. This compound registered an IC50 in data set [5] of 2.25 µM.

Consider `O=c1[nH]c2ccc(NS(=O)(=O)c3ccccc3)cc2c(=O)n1O`, for which the cytotoxic concentration (CC50) at 120 h in data set [1] was determined as 213 µM. Further, the EC50 in data set [2] was over 213 µM. It took 1.19 µM to reach half-maximal inhibition in [5] (IC50).

`CC(C)(C)c1ccc(S(=O)(=O)Nc2ccc3c(=O)n(O)c(=O)[nH]c3c2)cc1`: the CC50 at 120 h in [1] came out at 307 µM. Also, the inhibition result in [7] is “Active”. The same compound gave an EC50 in data set [2] of over 307 µM. Further, the IC50 in data set [5] amounted to 5.88 µM. The inhibition in data set [8] lay in the range of 50 to 60%.

Take `CC(C)c1ccc(O)c(=O)c(O)c1` [BETA-THUJAPLICINOL]: the CC50 at 120 h in [1] was 2.83 µM. This compound showed an EC50 in data set [2] of over 2.83 µM. Besides, the concentration for half-maximal inhibition (IC50) came out at 3.8 µM in data set [3] and 1.98 µM in [5].

Regarding `COCCc1ccc(OCC(O)CNC(C)C)cc1` (stereo unspecified) [METOPROLOL], the apparent permeability coefficient (Papp) in [4] was determined as 14.7 ×10⁻⁶ cm/s.

Compound `O=C(NCc1c(F)cc(F)cc1F)c1cn2c(c(O)c1=O)C(=O)N1[C@H]3CC[C@H](C3)O[C@@H]1C2` [BICTEGRAVIR] had a 50% inhibitory concentration (IC50) in [9] of 0.0075 µM.

`O=C(Nc1ccc2c(=O)n(O)c(=O)[nH]c2c1)c1ccc(F)cc1`: in data set [1], the CC50 at 120 h was 43 µM. In data set [2], the EC50 is over 43 µM. The compound further gave an IC50 in data set [5] of 3.73 µM.

What is called CC50 is the concentration that lowers cell viability or growth by half. One may read the EC50 as the midpoint of the concentration-response curve. Lower therefore signals a more potent agent. As usually defined, the IC50 is the concentration that gives 50% inhibition. Usually Papp stands for the rate of passage across a membrane or cell layer, normalised by area and donor concentration. For orientation: inhibition means the change of the read-out against control, counted positive when it falls.
